We go through 24 sequences from the EternaBench riboswitch data.

This data set has as its system MS2 coat protein. Put plainly: apparent Kd, MS2 coat protein; higher = weaker binding; RNA-MaP array. Summed up: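 RNA designs were transcribed from sequenced DNA templates on an Illumina sequencing chip and then incubated at room temperature with fluorescently labeled MS2 coat protein at 1.5 nM to 3 μM, with or without input ligand, in Tris-HCl pH 7.5 buffer containing KCl, MgCl2, BSA, DTT, tRNA and Tween20. Incubation lasted 0.8–1.5 h at the lowest protein concentrations and 10–20 min at the highest. Apparent Kd is the median of binding-curve fits made for each cluster. Designs measured on fewer than 10 clusters were excluded.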

The mark [1] stands for this setting: designed as: OFF switch for flavin mononucleotide, no ligand.
Setting [2] is: ligand present: flavin mononucleotide, designed as: OFF switch for flavin mononucleotide.
Where [3] appears, read: designed as: ON switch for flavin mononucleotide, no ligand.
The mark [4] stands for this setting: ligand present: flavin mononucleotide, designed as: ON switch for flavin mononucleotide.

One may read the apparent Kd as the concentration giving half-maximal binding under the conditions of the assay. In the case of “CAACGGUUAGAGAAGGCAUAGUAAAGAAUUCAAUGAGGAUAUCUAAAGAAAUGUAUAGGUCUUUUACAUGAGGAUCACCCAUGU”, the “apparent Kd” value turned out to be 17.6 nM under setting [1] and 9.47 nM under setting [2].

Turning to “GUCCUUAUAACAUGAGGAUCACCCAUGUAAUUCAAUCUGCGAGAGGAUAUGUCUGAGCAUCCCACACAGAAGGCUCCGGAACAG”, the “apparent Kd” value reads like this: under setting [1], 22.8 nM; under setting [2], 20.1 nM.

Regarding “CACAUGUCAGGAUAUAGCGAUACAGUUCGACCACUUACUGCCUAGAAGGGACAUGAGGAUCACCCAUGUAAAAG”, the “apparent Kd” value was 26.1 nM under setting [1] and 61.2 nM under setting [2].

For “UACAUACAUGAGGAUCACCCAUGUUGCGAUACCAGCGAAAGAGACCGCCCUUGGCAGCGCUCAUUUAGUUCCAUUCUUGAUCGAA”, the “apparent Kd” value was 14.3 nM (designed as: ON switch for theophylline, no ligand) and 25.1 nM (ligand present: theophylline, designed as: ON switch for theophylline).

In the case of “AGGAGCGGAAUAGGAUAUUGUAGAUAUAUCAAACAAGAAGGAUUAGCUAACAUGAGGAUCACCCAUGUGGGAUCAAACUCACUC”, the “apparent Kd” value is 82.7 nM under setting [1] and 127 nM under setting [2].

Regarding “CUGUACAUGAGGAUCACCCAUGUUAGACCAGCUUAAAAUAUAAGAAGGUUGAGGGCUUGACCAACAAAGGAUAUUAUGUGACCA”, the “apparent Kd” value under setting [3] amounted to 27.7 nM and the “apparent Kd” value under setting [4] was determined as 18.1 nM.

In the case of “CGCUAAGAGCGGCACCUCCACAUGAGGAUCACCCAUGUUUGAAGAAGGCCAAUUUACGUAAGACUGGAGGAUAUUCAGGAGAGU”, the “apparent Kd” value was 10.1 nM under setting [3] and 5.9 nM under setting [4].

For the sequence “UGGUGGAAGACAUGAGGAUCACCCAUGUUCGUAGAUGCCGAGCAGGAUAUUAGAUCAUAAACCAGUAAGAAGGGCUGAGUGUCU”, the “apparent Kd” value came out at 31.8 nM under setting [3] and 26.1 nM under setting [4].

For “GAGGCAACGAUGGAGGAUAUACUAGGUAAUACAUGAGGAUCACCCAUGUGAGAAAGAGAGUACAUGUAGAAGGCCAGAUAUGCGGU”, the “apparent Kd” value runs as follows: under setting [3], 30.5 nM; under setting [4], 11.8 nM.

As to “CGUGGGUGUGAGCCACAUGAGGAUCACCCAUGUCACAACGUGAGAAGGAACAGGCCCUGUGUCGGUUAGGAUAUCAAACCCUUA”, the “apparent Kd” value came to 142 nM under setting [1] and 27.3 nM under setting [2].

For the sequence “UGGAAUGUGCAAGGAUAUUGGCGGUGUGGAAUAGAAUCACUCGAACAUGAGGAUCACCCAUGUUGCAAGAAGGUGCGGGAACGA”, the “apparent Kd” value by setting is: under setting [1], 38.2 nM; under setting [2], 33.5 nM.

As for “GUGGCACUCCUAGGAUAUUCACCUUGCGUAGAAAGACAUGAGGAUCACCCAUGUGUCUCUUAUUUGAAGAAGGAGGAACCUCGG”, the “apparent Kd” value under setting [3] was 12.7 nM and the “apparent Kd” value under setting [4] is 13 nM.

Consider “UGAGUCUAAGGAUAUGCUGCCGACAACAUGAGGAUCACCCAUGUCUUUCGUUGUUCGCCGGCAGAAGGUAGCAAUU”, for which the “apparent Kd” value amounted to 561 nM under setting [1] and 262 nM under setting [2].

Consider “GAUCCCACGAAGAAGGUCAGAUUUAGAUUACUUGAAGGAUAUUCACAUGAGGAUCACCCAUGUCCCGGCGCGGACUAGCCGAAU”, for which the “apparent Kd” value stood at 107 nM under setting [1] and 235 nM under setting [2].

With “UAAGUGCUCACAUGAGGAUCACCCAUGUAUUUACUUAUGAGGAGAAGGAUCAAGGAGCAGCGGUGAUAGGAUAUCCUAAUAGAA”, the “apparent Kd” value worked out at 33 nM under setting [3] and 23.6 nM under setting [4].

Consider “UGAGGUAAGGAGAAGGUCCAACGAUGAAUUUAGGAAGGAUAUCCAACAUGAGGAUCACCCAUGUAAGGGUGCCCGAAGUCAGGA”, for which the “apparent Kd” value reads like this: under setting [1], 133 nM; under setting [2], 178 nM.

On to “AUUCCACAUGAGGAUCACCCAUGUUCUGCUCUGCAUGGAAACAGAAGGAUUCGCGUCAGGUCGAAAUAGGAUAUGUUGUCAAAG”, for which the “apparent Kd” value under setting [1] was found to be 33.6 nM and the “apparent Kd” value under setting [2] was found to be 28.5 nM.

Regarding “CAUCCACCUGAAGCCUCCCAAUUCCUCGAUACCAGAGGAUUAAGACUCCCUUGGCAGCGAGCUACAUGAGGAUCACCCAUGUGCC”, the “apparent Kd” value is, setting by setting: (designed as: OFF switch for theophylline, no ligand) 19.1 nM; (ligand present: theophylline, designed as: OFF switch for theophylline) 23.9 nM.

For the sequence “GAAUUUCGGAAGAAGGGACUCGAUCAGUUCAGGUCAGGAUAUUCACAUGAGGAUCACCCAUGUCCAUCAGCAUGACGUUUCCAC”, the “apparent Kd” value reads like this: under setting [1], 10.9 nM; under setting [2], 14.7 nM.

With “AUGAUAUGGGACAUGAGGAUCACCCAUGUCGGCUUUGUCACGCAGGAUAUUGCGACUCAAAUCGUCAAGAAGGGCGGAGACUCC”, the “apparent Kd” value is 21.5 nM under setting [1] and 19.6 nM under setting [2].

“CCUGGGACAUGAGGAUCACCCAUGUGUGUUAUCGGUGCGUGAGAGGAUAUACACAGCGUCCGUUAGUAGAAGGCUCAUGAUGUA”: the “apparent Kd” value by setting is: under setting [1], 88.3 nM; under setting [2], 52.5 nM.

In the case of “CACGCGGAGUUAGGAUAUAACGAUUGUCAGCCGUUAGAAGGAACCCAUCGCAAAUCUACGUCUAACAUGAGGAUCACCCAUGUU”, the “apparent Kd” value turned out to be 6.85 nM under setting [3] and 5.7 nM under setting [4].

Regarding “ACCAUGUAAGGAUAUCACAAGUUGAGUAGUUCGUUUGGGUGUGAGAAGGUACAUGAGGAUCACCCAUGUUCUGG”, the “apparent Kd” value stood at 154 nM under setting [1] and 237 nM under setting [2].

With “CCGAUGAUGAUAGGAUAUCUAGGAGUUAAGACGCCGUCUACAUGAGGAUCACCCAUGUUUCGAUUAGAGAAGGAUCGGGAUUCG”, the “apparent Kd” value was determined as 13.1 nM under setting [3] and 7.13 nM under setting [4].
